Hits are enriched below; roughly 4.1% of the tested compounds scored in any of these assays.
KCNQ1 inh = inhibitors of human KCNQ1 channel, primary screen, cell-based, thallium flux, high-throughput; 1.3% of 310,000 active; CHO-K1 KCNQ1, FluxOR thallium flux fluorescence; hits give high values; B-score at 10 µM; Potassium voltage-gated channel subfamily KQT member 1 (Homo sapiens), P51787;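 active means compounds whose thallium flux B-score, printed positive for inhibition, exceeds three library SD while starting fluorescence stays within three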;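 further: channel opened by potassium depolarization with thallium stimulus after 20 min compound exposure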
KCNK9 block = KCNK9 potassium channel inhibitors, primary screen, HEK293 cells, thallium flux. Potassium channel subfamily K member 9 (Homo sapiens), Q9NPC2. FluxOR thallium flux fluorescence; hits give low values. B-score at 10 µM. 1.2% of 310,000 active. AID 488922, 2010;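 active means ratio B-score over 3 SD below the library mean, with starting fluorescence within 5 SD of its mean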;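 further: negative B-score means less thallium flux so channel inhibition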
Target sequence (Q9NPC2 whole entry, looked up): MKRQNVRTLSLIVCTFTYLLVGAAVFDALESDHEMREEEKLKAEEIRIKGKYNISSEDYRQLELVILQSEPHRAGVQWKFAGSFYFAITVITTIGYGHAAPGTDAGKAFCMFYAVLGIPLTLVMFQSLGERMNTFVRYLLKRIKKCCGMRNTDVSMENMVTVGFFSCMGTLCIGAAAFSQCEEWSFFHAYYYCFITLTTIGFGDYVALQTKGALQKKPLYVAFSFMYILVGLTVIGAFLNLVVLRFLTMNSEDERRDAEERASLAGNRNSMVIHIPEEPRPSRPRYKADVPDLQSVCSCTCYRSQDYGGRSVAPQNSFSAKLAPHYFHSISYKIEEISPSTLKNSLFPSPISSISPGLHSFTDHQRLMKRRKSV
KCNK3 inh = human KCNK3 channel inhibitors, primary screen, CHO cells, FluxOR thallium flux, B-score; Potassium channel subfamily K member 3 (Homo sapiens), O14649; B-score at 10 µM; AID 602410, 2012; FluxOR fluorescence; hits give low values; 0.84% of 340,000 active;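 active means B-score under library mean minus 4 SD, starting fluorescence ratio at most library mean plus 5 SD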;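 further: more negative B-score means stronger inhibition of thallium flux through KCNK3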
KCNQ1 pot = potentiators or activators of KCNQ1 channel, primary screen, cell-based, thallium flux, high-throughput | Potassium voltage-gated channel subfamily KQT member 1 (Homo sapiens), P51787 | AID 2648, 2010 | CHO-K1 KCNQ1, thallium flux FluxOR fluorescence; hits give high values | B-score at 10 µM | 0.35% of 310,000 active;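 active means fluorescence ratio B-score, a plate-corrected score, at least three library SD, with initial intensity B-score within 5 SD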
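assay system = CHO-K1 cells stably expressing KCNQ1 | medium = assay buffer, equal DMSO in all wells | timing = 37 °C overnight plating, 90-min dark dye load, 20-min compound pretreatment | measured by = kinetic FluxOR thallium fluorescence, 10-s 1-Hz baseline, 110-s post-stimulus read | measure = fluorescence change relative to baseline, converted to B score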
KCC2 mod = KCC2 cotransporter modulators, thallium flux, primary screen, cell-based, HEK293 KCC2, FluoZin-2 fluorescence, MLSMR; KCC2 cells, thallium flux FluoZin-2 fluorescence; B-score of Tl+ flux slope (higher = more flux/activation; lower = inhibition) at 10 µM; 2.2% of 190,000 active;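 active means thallium flux slope and its plate-corrected score both differing from the plate sample mean at a set confidence after two filtering rounds, in either direction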;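 further: slope of fluorescence scaled to starting intensity during 10 to 20 s after thallium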
hERG rescue = hERG rescue from dofetilide block, primary screen, cell-based, CHO-hERG, FluxOR thallium flux, dofetilide IC70. AID 1511, 2009. 0.51% of 310,000 active. activation (rescue from dofetilide block), less the hit threshold, % at 10 µM. dofetilide IC70 present;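 active means activation above the mean of controls blocked by dofetilide plus 5 SD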;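 further: thallium influx through hERG after potassium depolarization seen as dye fluorescence rise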
KCNQ1 inh valid = KCNQ1 potassium channel inhibitors, confirmation, cell-based, Tl flux, duplicate; AID 588353, 2011; shares compounds with KCNQ1 inh; inhibition, % at 10 µM; 93% of 1,600 active; KCNQ1 cell line, FluxOR thallium flux fluorescence;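 active means primary screen active, with duplicate mean exceeding buffer control mean plus 3 SD of buffer wells, cut at about 28% in these data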
CHO Tl flux = thallium flux effects in parental CHO cells, counter-screen for KCNQ1 inhibitor project, cell-based, Tl flux; fluorescence ratio (Tl flux) at 10 µM; parental CHO-K1, FluxOR thallium flux fluorescence ratio; hits give low values; zero means no signal rise above baseline; shares compounds with KCNQ1 inh; 21% of 1,600 active;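 active means mean of duplicate thallium-flux fluorescence ratios in parental host cells more than 5 SD below the buffer control mean, cut at about 0.38 in these data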;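 further: ratio is peak minus minimum fluorescence divided by baseline fluorescence; actives read low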
KCNQ1 ephys val = KCNQ1 channel inhibitors, confirmation, orthogonal assay, cell-based, automated electrophysiology. shares compounds with KCNQ1 inh. KCNQ1-CHO cells, automated patch clamp current. calls only at 10 µM. 20% of 490 active;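 active means KCNQ1 current drop exceeding 3 SD of negative control wells, seen in both duplicate runs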;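 further: steady state current during a 2 s step from -80 to +40 mV; negative values mean current inhibition and positive values mean potentiation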
KCNQ2 inh = KCNQ2 channel inhibition, selectivity assay for KCNQ1 inhibitor project, cell-based; inhibition, % at 10 µM; shares compounds with KCNQ1 inh; KCNQ2 cells, FluxOR thallium flux fluorescence; AID 651746, 2012; 71% of 1,600 active;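 active means mean percent inhibition of the KCNQ2 thallium signal more than 5 SD above the buffer-only control wells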;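 further: KCNQ2 expressed in CHO cells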
KCNQ1 KCNE1 spec = KCNQ1/KCNE1 channel inhibition, selectivity assay for KCNQ1 inhibitor project, CHO-K1 cells, thallium flux, FluxOR; shares compounds with KCNQ1 inh; FluxOR thallium flux fluorescence; inhibition, % at 10 µM; 77% of 1,600 active; AID 652147, 2013;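 active means mean percent inhibition of duplicate wells above the buffer-only control mean plus 3 SD of those controls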
KCNK9 block conf = KCNK9 potassium channel inhibitors, confirmation, HEK293 cells, thallium flux, duplicate. FluxOR thallium flux fluorescence. 43% of 4,900 active. AID 492992, 2010. shares compounds with KCNK9 block. inhibition, % at 10 µM;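 active means thallium signal inhibited by more than 5 SD of the compound-free buffer control wells, on both duplicate plates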
Kir21 sel = mouse Kir2.1 channel inhibition, confirmation, selectivity assay for KCNK9 modulator project, cell-based, HEK293, thallium flux | shares compounds with KCNK9 block | Kir2.1 cells, FluxOR thallium flux fluorescence | inhibition, % at 10 µM | 4% of 4,900 active | AID 492993, 2010;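 active means thallium signal drop more than 5 SD beyond the mean of the no-compound control wells, seen in both duplicate plates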;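 further: signal is fluorescence rise after thallium addition divided by baseline fluorescence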
Target sequence (P35561 whole entry, looked up): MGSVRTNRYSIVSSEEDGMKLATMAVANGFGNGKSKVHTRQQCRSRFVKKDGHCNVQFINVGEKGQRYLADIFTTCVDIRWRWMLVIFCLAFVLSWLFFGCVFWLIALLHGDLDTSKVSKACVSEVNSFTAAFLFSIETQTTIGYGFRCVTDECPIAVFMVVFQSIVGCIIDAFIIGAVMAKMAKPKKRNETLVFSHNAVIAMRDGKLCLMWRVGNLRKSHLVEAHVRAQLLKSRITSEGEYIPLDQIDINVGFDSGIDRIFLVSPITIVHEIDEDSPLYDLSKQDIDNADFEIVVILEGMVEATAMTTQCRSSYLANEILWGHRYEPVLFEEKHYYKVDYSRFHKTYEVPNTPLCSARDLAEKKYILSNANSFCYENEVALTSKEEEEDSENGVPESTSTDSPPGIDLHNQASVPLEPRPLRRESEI
HEK293 Tl ctr = thallium flux in non-induced HEK293 cells, confirmation, counter-screen for KCNK9 inhibitor project, cell-based, second counter screen, non-induced KCNK9-HEK293. shares compounds with KCNK9 block. FluxOR thallium flux. inhibition, % at 10 µM. 40% of 4,900 active;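 active means thallium signal drop beyond 5 SD of the untreated control mean, on both duplicate plates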
KCNK3 inh conf = retest of human KCNK3 channel inhibitors, confirmation, CHO cells, FluxOR thallium flux, triplicate; 99% of 2,400 active; shares compounds with KCNK3 inh; ratio percent of control, % at 10 µM; FluxOR fluorescence; 0% buffer, 100% carvedilol maximal block;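 active means ratio percent of control, averaged over triplicates, above buffer control mean plus 5 SD, cut at about 64% in these data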;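 further: ratio is the fluorescence rise from min to max over baseline after thallium stimulus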
KCNK3 uninduced = thallium flux inhibition in non-induced cells, primary screen, counter-screen for KCNK3 inhibitor project, cell-based, non-induced KCNK3 line, FluxOR thallium, triplicate; 40% of 2,400 active; non-induced KCNK3 parental cells; hits give low values; shares compounds with KCNK3 inh; thallium flux ratio (lower = more inhibition) at 10 µM;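 active means thallium flux ratio, averaged over three wells, more than 5 SD below the buffer control mean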;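 further: host cells are CHO cells without KCNK3 induction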
A number is an active result; n = inactive; x = not tested or not shown; + = active, no number.

SMILES	KCNQ1 inh	KCNK9 block	KCNK3 inh	KCNQ1 pot	KCC2 mod	hERG rescue	KCNQ1 inh valid	CHO Tl flux	KCNQ2 inh	KCNQ1 KCNE1 spec	KCNK3 inh conf	KCNK3 uninduced	others
COC(=O)NNC(=O)C12CC3CC(CC(C3)C1)C2	n	n	n	n	n	n	x	x	x	x	x	x
COc1cccc(NC(=O)Nc2ccc3c(c2)N(C)C(=O)CS3)c1	6	n	-11.4	n	n	n	114.5	0.361	114.0%	+	119.0	n
Cc1cccc(N2CCN(C(=O)c3ccc4c(c3)c(C)c(C)n4C)CC2C)c1 (stereo not drawn)	n	n	n	n	x	n	x	x	x	x	x	x	KCNK9 block conf=n;Kir21 sel=n;HEK293 Tl ctr=n
Cc1cc(NC(=O)Nc2cccc(Cl)c2)n(-c2ccccn2)n1	14	-12.7	-11.3	n	x	n	191.5	n	125.0%	+	126.3	n	KCNQ1 ephys val=n;KCNK9 block conf=54.0%;Kir21 sel=n;HEK293 Tl ctr=31.5%
O=c1c2c(nc(NCCO)n1CC1CCCCC1)-c1ccccc1CC21CCCC1	6	-7.4	-16.3	n	x	n	91.0	n	104.0%	n	114.7	0.158	KCNQ1 ephys val=n
O=C(Cc1ccccc1)Nc1ccc(NC(=O)c2cccc(Cl)c2)cc1	n	n	n	n	n	n	x	x	x	x	x	x
COc1ccc(C(=O)Nc2cccnc2)cc1S(=O)(=O)N1CCOCC1	n	n	n	n	n	n	x	x	x	x	x	x
Cc1cc(OCC(=O)Nc2ccncc2)c(C)cc1Br	8	n	-9.18	n	n	n	132.0	n	108.0%	43.5%	122.3	n	KCNQ1 ephys val=n
Cc1cccc(OCC(=O)Nc2ccccc2N2CCCCC2)c1C	9	-8.36	n	n	x	n	101.5	n	88.3%	149.5%	110.0	n	KCNQ1 ephys val=n;KCNK9 block conf=53.5%;Kir21 sel=33.5%;HEK293 Tl ctr=42.0%
CC(C)Nc1nc(NC(C)C)nc(N(C#N)CCOc2ccc(Cl)cc2Cl)n1	14	-7.94	-12	n	x	n	134.5	0.31	128.3%	+	135.3	0.129
Cc1ccccc1NC(=O)CCC(=O)N/N=C/c1cc([N+](=O)[O-])ccc1O	n	n	n	n	n	n	x	x	x	x	x	x
O=C(NC(=S)Nc1ccc(CN2CCOCC2)cc1)c1ccc(-c2ccc(Cl)cc2)o1	n	n	x	n	n	n	x	x	x	x	x	x
Cc1ccc(-n2ncc3c2CCCC3NC(=O)CSc2ccccn2)cc1C (stereo not drawn)	n	n	n	n	x	n	x	x	x	x	x	x	KCNK9 block conf=n;Kir21 sel=n;HEK293 Tl ctr=n
O=C(NCCSCc1ccco1)Nc1cc(Cl)cc(Cl)c1	8	-8.24	-13.2	n	n	n	134.5	n	n	91.0%	100.3	n	KCNQ1 ephys val=n;KCNK9 block conf=67.5%;Kir21 sel=n;HEK293 Tl ctr=31.5%
COc1ccc(S(N)(=O)=O)cc1C(=O)OCCCC(=O)c1ccccc1	x	x	n	x	x	x	x	x	x	x	x	x
CC(=O)c1sc(C(C)(C)C)cc1NC(=O)c1ccccc1C(=O)O	n	n	n	n	n	n	x	x	x	x	x	x
Cc1cc2ccccn2c1C(=O)c1ccc(Cl)cc1	n	n	n	n	n	n	x	x	x	x	x	x
COC(=O)N/N=C(\C)c1ccc(Br)cc1	n	n	n	n	x	n	x	x	x	x	x	x
CC(C)OC(=O)NCCOC(=O)Nc1ccc(Cl)c(Cl)c1	10	-8.07	-10.9	n	n	n	80.0	n	119.0%	n	105.3	n
C=C(C)COc1ccc(-c2ncncc2-c2ccc(Cl)cc2)c(O)c1	n	n	n	n	x	n	x	x	x	x	x	x
CC1CCCC(C)N1C(=O)CSc1nnc(-c2ccco2)n1C (stereo not drawn)	x	x	n	x	x	x	x	x	x	x	x	x
Fc1ccc(C2c3[nH]c4ccccc4c3CCN2Cc2cccn2-c2ncccn2)cc1 (stereo not drawn)	6	-7.81	-14	n	n	n	83.5	n	72.0%	97.0%	121.3	0.152
COc1cccc(NC(=O)Nc2ccc(C(C)(C)C)cc2)c1	13	n	-12.6	n	n	n	152.5	0.352	109.3%	+	133.7	0.125
CC(C)(C)c1ccc(OCC(=O)Nc2ccncc2)c(Br)c1	19	n	-8.75	n	x	n	142.5	n	n	73.5%	137.7	0.125	KCNQ1 ephys val=n
COc1ccccc1NC(=O)COC(=O)/C=C/c1ccc(OC)c(OC)c1	x	x	n	x	x	x	x	x	x	x	x	x
COc1ccc(C(=O)CN2CCN(CCN3C(=O)c4cccc5cccc(c45)C3=O)CC2)cc1	n	n	n	n	x	n	x	x	x	x	x	x	KCNK9 block conf=n;Kir21 sel=n;HEK293 Tl ctr=n

Compound activity as filed in PubChem BioAssay.
